{"source": "ChEMBL document CHEMBL1126569", "about": "“Nucleosides and nucleotides. 123. Synthesis of 1-(2-deoxy-2-isocyano-beta-D-arabinofuranosyl)cytosine and related nucleosides as potential antitumor agents” (J Med Chem, 1993)", "key": {"[1]": {"test_system": "L1210", "test": "Tested in vitro for cytotoxicity against leukemia L1210 cell line in mouse", "format": "functional, cell-based", "outline": "(§1)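 Cells were grown in RPMI 1640 with 10% FCS, and the L1210 medium also had 2-mercaptoethanol added. Compound was dissolved in Ca/Mg-free Dulbecco's PBS or saline, diluted in culture medium and applied for 72 h in a CO2 incubator. Cells were fixed in 0.1% glutaraldehyde and stained with 0.01% crystal violet. Dye was extracted in 50% EtOH–25 mM NaH2PO4 and OD read. IC50 is the concentration giving 50% reduction of optical density.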"}, "[2]": {"test_system": "Mus musculus", "test": "Tested in vivo for antitumor activity against Lewis Lung Carcinoma cell line in mice and tumor weight change at 100 mg/Kg per day", "format": "functional", "outline": "(§2)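 A 2-mm cube of LLC was implanted s.c. in the backs of 9-week-old male BDF1 mice on day 0, with 7 mice per dose group. Drug in saline was given i.p. once daily on days 1–5 at 0.1 mL/10 g body weight. Tumor weight was measured on day 17. Percent inhibition compares the mean tumor weight of treated mice with vehicle-only controls.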"}, "[3]": {"test_system": "Mus musculus", "test": "Mean body weight change on 17th day at a dose of 200 mg/kg/day", "format": "functional", "outline": "(§3)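 LLC fragments were implanted s.c. into male BDF1 mice aged 9 weeks on day 0, with seven animals per dose. Drug dissolved in saline was given intraperitoneally once a day for 5 days, days 1–5. Mean body weight change was recorded on day 5 and on day 17 and compared with saline-vehicle controls.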"}, "[4]": {"test_system": "KB", "test": "Tested in vitro for cytotoxicity against KB human oral epidermoid carcinoma cell line", "format": "functional, cell-based", "outline": "as §1"}, "[5]": {"test_system": "Mus musculus", "test": "Tested for in vivo antitumor activity against Lewis Lung Carcinoma cell line in mice and tumor weight change at 200 mg/Kg per day", "format": "functional", "outline": "as §2"}, "[6]": {"test_system": "Mus musculus", "test": "In vivo percent inhibition of Lewis Lung Carcinoma cell line in mice at 100 mg/Kg per day (p<0.001) compared with ara-C", "format": "functional", "outline": "as §2"}, "[7]": {"test_system": "Mus musculus", "test": "In vivo percent inhibition of Lewis Lung Carcinoma cell line in mice at 200 mg/Kg per day (p<0.001) compared with ara-C", "format": "functional", "outline": "as §2"}, "[8]": {"test_system": "Mus musculus", "test": "Mean body weight change on 5th day at a dose of 200 mg/kg/day", "format": "functional", "outline": "as §3"}, "[9]": {"test_system": "KATO III stomach cancer cell line", "test": "Tested in vitro for cytotoxicity against KATO III human stomach adenocarcinoma cell line", "format": "functional, cell-based", "outline": "as §1"}, "[10]": {"test_system": "Lewis lung carcinoma cell line", "test": "Tested in vitro for cytotoxicity against LLC Lewis lung carcinoma cell line", "format": "functional, cell-based", "details": "Mus musculus", "outline": "as §1"}, "[11]": {"test_system": "Mus musculus", "test": "Mean body weight change on 17th day at a dose of 100 mg/kg/day", "format": "functional", "outline": "as §3"}, "[12]": {"test_system": "Mus musculus", "test": "Mean body weight change on 5th day at a dose of 100 mg/kg/day", "format": "functional", "outline": "as §3"}, "[13]": {"test_system": "L1210", "test": "tested in vitro for cytotoxicity against L1210 leukemia cell line in mouse", "format": "functional, cell-based", "outline": "as §1"}, "[14]": {"test_system": "KATO III stomach cancer cell line", "test": "tested for in vitro cytotoxicity against KATO III human stomach adenocarcinoma cell line", "format": "functional, cell-based", "outline": "as §1"}, "[15]": {"test_system": "Lewis lung carcinoma cell line", "test": "tested for in vitro cytotoxicity against LLC Lewis lung carcinoma cell line", "format": "functional, cell-based", "details": "Mus musculus", "outline": "as §1"}, "[16]": {"test_system": "KB", "test": "tested in vitro for cytotoxicity against KB human oral epidermoid carcinoma cell line", "format": "functional, cell-based", "outline": "as §1"}, "[17]": {"test_system": "Mus musculus", "test": "In vivo percent inhibition of Lewis Lung Carcinoma cell line in mice at 100 mg/Kg per day (p<0.001) compared with NCDAC", "format": "functional", "outline": "as §2"}, "[18]": {"test_system": "Mus musculus", "test": "Tested for in vivo antitumor activity against Lewis Lung Carcinoma cell line in mice and tumor weight change at 100 mg/Kg per day", "format": "functional", "outline": "as §2"}, "[19]": {"test_system": "KB", "test": "Tested for in vitro cytotoxicity against KB human oral epidermoid carcinoma cell line", "format": "functional, cell-based", "outline": "as §1"}, "[20]": {"test_system": "L1210", "test": "Tested in vitro for cytotoxicity against L1210 leukemia cell line in mouse"}, "[21]": {"test_system": "KATO III stomach cancer cell line", "test": "Tested for in vitro cytotoxicity against KATO III human stomach adenocarcinoma cell line", "format": "functional, cell-based", "outline": "as §1"}, "[22]": {"test_system": "Mus musculus", "test": "In vivo percent inhibition of Lewis Lung Carcinoma cell line in mice drug at 200 mg/Kg per day (p<0.001) compared with NCDAC", "format": "functional", "outline": "as §2"}, "[23]": {"test_system": "Lewis lung carcinoma cell line", "test": "Tested for in vitro cytotoxicity against LLC Lewis lung carcinoma cell line", "format": "functional, cell-based", "details": "Mus musculus", "outline": "as §1"}}, "data": [{"smiles": "[C-]#[N+][C@@H]1[C@H](n2ccc(N)nc2=O)OC(CO)[C@@H]1O", "note": "(stereo partly drawn)", "values": [{"measurement": "IC50", "setting": "[1]", "result": 12.6, "unit": "µM"}, {"measurement": "Tumor weight", "setting": "[2]", "result": 1.08, "unit": "g"}, {"measurement": "Weight change", "setting": "[3]", "result": 2.1}, {"measurement": "IC50", "setting": "[4]", "result": 7.9, "unit": "µM"}, {"measurement": "Tumor weight", "setting": "[5]", "result": 1.09, "unit": "g"}, {"measurement": "Inhibition ratio", "setting": "[6]", "result": 61, "unit": "%"}, {"measurement": "Inhibition ratio", "setting": "[7]", "result": 60.6, "unit": "%"}, {"measurement": "Weight change", "setting": "[8]", "result": 0.2}, {"measurement": "IC50", "setting": "[9]", "result": 90, "unit": "µM"}, {"measurement": "IC50", "setting": "[10]", "result": 4.9, "unit": "µM"}, {"measurement": "Weight change", "setting": "[11]", "result": 2}, {"measurement": "Weight change", "setting": "[12]", "result": 0.4}]}, {"smiles": "[C-]#[N+][C@@H]1[C@H](n2ccc(=O)[nH]c2=O)OC(CO)[C@@H]1O", "note": "(stereo partly drawn)", "values": [{"measurement": "IC50", "setting": "[13]", "result": 34, "unit": "µM"}, {"measurement": "IC50", "setting": "[14]", "result": "> 100", "unit": "µM"}, {"measurement": "IC50", "setting": "[15]", "result": "> 100", "unit": "µM"}, {"measurement": "IC50", "setting": "[16]", "result": 36.8, "unit": "µM"}]}, {"smiles": "Nc1ccn([C@@H]2O[C@H](CO)[C@@H](O)[C@@H]2O)c(=O)n1", "note": "[CYTARABINE]", "values": [{"measurement": "Inhibition ratio", "setting": "[17]", "result": 83, "unit": "%"}, {"measurement": "Weight change", "setting": "[3]", "result": 0.7}, {"measurement": "Tumor weight", "setting": "[5]", "result": 0.34, "unit": "g"}, {"measurement": "Weight change", "setting": "[8]", "result": -0.1}, {"measurement": "Tumor weight", "setting": "[18]", "result": 0.47, "unit": "g"}, {"measurement": "IC50", "setting": "[19]", "result": 640, "unit": "nM"}, {"measurement": "IC50", "setting": "[20]", "result": 120, "unit": "nM"}, {"measurement": "IC50", "setting": "[21]", "result": 300, "unit": "nM"}, {"measurement": "Inhibition ratio", "setting": "[22]", "result": 87.7, "unit": "%"}, {"measurement": "Weight change", "setting": "[11]", "result": 0.8}, {"measurement": "IC50", "setting": "[23]", "result": 5.6, "unit": "µM"}, {"measurement": "Weight change", "setting": "[12]", "result": -0.4}]}]}
